Measured values reported in paper PMC4010290 (Journal of Agricultural and Food Chemistry, 2014).

What was measured:
[1] = target: T1, Bovine serum albumin (BSA) (Bos taurus, UniProt P02769); experiment: Induced circular dichroism spectra of BSA; assay type: binding; conditions: 200 μM ligand; 30 μM BSA; pH 7.4
Outline: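 BSA at 30 μM in 0.2 M sodium phosphate, pH 7.4, with test compound at 0–200 μM, dissolved from water stocks. CD recorded 355–245 nm in a 1 mm cell under dry nitrogen at 298–301 K. Settings were 12 accumulated scans, 0.5 nm pitch, 1.0 nm bandwidth and 100 nm/min. Buffer spectrum subtracted, and induced CD calculated from sample spectra by the paper's equation.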

[2] = target: T1, Bovine serum albumin (BSA); experiment: BSA fluorescence quenching; assay type: binding; conditions: for KSV (Stern–Volmer constant, BSA fluorescence quenching): 3 μM BSA, 22 °C
[3] = target: Bovine serum albumin (BSA), Trp134 and Trp213 (Bos taurus, UniProt P02769); experiment: Time domain fluorescence lifetime of the two Trp residues of BSA; assay type: binding; conditions: for τ fluorescence lifetime Trp134 / τ fluorescence lifetime Trp213: 25 μM phenolic
Outline: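 BSA (3 μM final) mixed with test compound (25 μM) in 0.2 M sodium phosphate with 0.1 M NaCl at pH 3.0, 5.0 or 7.4. Samples vortexed, nitrogen-sparged 20 min, then held 1 h at 22 °C. Time-correlated single-photon counting used 250 nm LED excitation, collecting to 10000 peak counts. Biexponential decay fit gave lifetimes and amplitudes for Trp134 and Trp213.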

BSA Sudlow site I = conditions: cited from earlier work
BSA = BSA (Bos taurus, UniProt P02769); assay type: binding, bovine; conditions: pH 7.4; TB up to a 50-fold excess
BSA Sudlow site II = conditions: cited from earlier work

Sequence of Bovine serum albumin (BSA), Trp134 and Trp213 (P02769 25-607): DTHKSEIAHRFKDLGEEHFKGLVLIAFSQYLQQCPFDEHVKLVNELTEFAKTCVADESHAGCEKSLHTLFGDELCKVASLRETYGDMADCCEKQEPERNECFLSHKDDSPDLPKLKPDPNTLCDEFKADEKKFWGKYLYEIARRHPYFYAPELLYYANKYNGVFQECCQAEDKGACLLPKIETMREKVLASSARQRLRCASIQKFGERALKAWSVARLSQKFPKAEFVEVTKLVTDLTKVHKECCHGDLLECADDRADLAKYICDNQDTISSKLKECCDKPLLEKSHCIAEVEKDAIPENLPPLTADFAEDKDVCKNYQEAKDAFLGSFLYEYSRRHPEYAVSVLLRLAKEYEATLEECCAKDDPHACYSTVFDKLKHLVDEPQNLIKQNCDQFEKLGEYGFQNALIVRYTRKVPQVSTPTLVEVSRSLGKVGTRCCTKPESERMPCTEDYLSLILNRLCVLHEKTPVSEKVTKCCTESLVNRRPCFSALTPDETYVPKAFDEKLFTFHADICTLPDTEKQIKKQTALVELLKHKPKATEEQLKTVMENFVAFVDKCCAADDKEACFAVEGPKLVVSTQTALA
T1 sequence (P02769 25-607): as above
Sequence of BSA (P02769 25-607): as above

Row | Compound | Fluctuation of the amplitudes of the induced CD spectra [1] | Apparent affinity for BSA [2] | KSV (Stern–Volmer constant, BSA fluorescence quenching) ([2]; pH 3.0) | KSV (Stern–Volmer constant, BSA fluorescence quenching) ([2]; pH 5.0) | KSV (Stern–Volmer constant, BSA fluorescence quenching) ([2]; pH 7.4) | Change of lifetime of either Trp ([3]; any pH, 25 μM) | τ fluorescence lifetime Trp134 ([3]; pH 3.0) | τ fluorescence lifetime Trp213 ([3]; pH 3.0) | τ fluorescence lifetime Trp134 ([3]; pH 5.0) | τ fluorescence lifetime Trp213 ([3]; pH 5.0) | τ fluorescence lifetime Trp134 ([3]; pH 7.4) | τ fluorescence lifetime Trp213 ([3]; pH 7.4) | Reduction of fluorescence lifetime of Trp213 ([3]; pH 7.4 only, 25 μM) | Association constant, Sudlow site I (BSA Sudlow site I) | Inhibition of EGCg binding to BSA (BSA) | Association constant, Sudlow site II (BSA Sudlow site II)
1 | Oc1cc(O)c2c(c1)O[C@H](c1cc(O)c(O)c(O)c1)[C@H](O)C2 [EGC, (−)-Epigallocatechin] | ~0.2 mdeg | about 10^3 M^–1 | 0.30 × 10^4 M^–1 | 0.23 × 10^4 M^–1 | 0.64 × 10^4 M^–1 | did not change the lifetime | 5.41 ns | 2.15 ns | 6.58 ns | 3.04 ns | 6.54 ns | 2.93 ns | – | – | – | –
2 | COC(=O)c1cc(O)c(O)c(O)c1 [MG, methyl gallate] | ~0.2 mdeg | – | 0.85 × 10^4 M^–1 | 0.81 × 10^4 M^–1 | 5.4 × 10^4 M^–1 | – | 5.38 ns | 2.11 ns | 6.49 ns | 2.85 ns | 6.29 ns | 2.06 ns | 30% | – | – | –
3 | CCCCC1C(=O)N(c2ccccc2)N(c2ccccc2)C1=O [PB, phenylbutazone] | – | – | – | – | – | – | – | – | – | – | – | – | – | 6.2 × 10^5 M^–1 | – | –
4 | CCCCNC(=O)NS(=O)(=O)c1ccc(C)cc1 [TB, tolbutamide] | – | – | – | – | – | – | – | – | – | – | – | – | – | 8.7 × 10^4 M^–1 | did not inhibit | 0.81 × 10^4 M^–1
